KCNK9 block: KCNK9 potassium channel inhibitors, primary screen, HEK293 cells, thallium flux. Potassium channel subfamily K member 9 (Homo sapiens), Q9NPC2. FluxOR thallium flux fluorescence; hits give low values. B-score at 10 µM. 1.2% of 310,000 active. AID 488922, 2010;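 active = ratio B-score over 3 SD below the library mean, with starting fluorescence within 5 SD of its mean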;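 also: negative B-score means less thallium flux so channel inhibition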
KCNK3 inh: human KCNK3 channel inhibitors, primary screen, CHO cells, FluxOR thallium flux, B-score; Potassium channel subfamily K member 3 (Homo sapiens), O14649; FluxOR fluorescence; hits give low values; B-score at 10 µM; 0.84% of 340,000 active; AID 602410, 2012;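 active = B-score under library mean minus 4 SD, starting fluorescence ratio at most library mean plus 5 SD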;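 also: more negative B-score means stronger inhibition of thallium flux through KCNK3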
KCNQ1 act: potentiators or activators of KCNQ1 channel, primary screen, cell-based, thallium flux, high-throughput | 0.35% of 310,000 active | Potassium voltage-gated channel subfamily KQT member 1 (Homo sapiens), P51787 | B-score at 10 µM | CHO-K1 KCNQ1, thallium flux FluxOR fluorescence; hits give high values;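 active = fluorescence ratio B-score, a plate-corrected score, at least three library SD, with initial intensity B-score within 5 SD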
Target sequence (P51787 whole entry, looked up): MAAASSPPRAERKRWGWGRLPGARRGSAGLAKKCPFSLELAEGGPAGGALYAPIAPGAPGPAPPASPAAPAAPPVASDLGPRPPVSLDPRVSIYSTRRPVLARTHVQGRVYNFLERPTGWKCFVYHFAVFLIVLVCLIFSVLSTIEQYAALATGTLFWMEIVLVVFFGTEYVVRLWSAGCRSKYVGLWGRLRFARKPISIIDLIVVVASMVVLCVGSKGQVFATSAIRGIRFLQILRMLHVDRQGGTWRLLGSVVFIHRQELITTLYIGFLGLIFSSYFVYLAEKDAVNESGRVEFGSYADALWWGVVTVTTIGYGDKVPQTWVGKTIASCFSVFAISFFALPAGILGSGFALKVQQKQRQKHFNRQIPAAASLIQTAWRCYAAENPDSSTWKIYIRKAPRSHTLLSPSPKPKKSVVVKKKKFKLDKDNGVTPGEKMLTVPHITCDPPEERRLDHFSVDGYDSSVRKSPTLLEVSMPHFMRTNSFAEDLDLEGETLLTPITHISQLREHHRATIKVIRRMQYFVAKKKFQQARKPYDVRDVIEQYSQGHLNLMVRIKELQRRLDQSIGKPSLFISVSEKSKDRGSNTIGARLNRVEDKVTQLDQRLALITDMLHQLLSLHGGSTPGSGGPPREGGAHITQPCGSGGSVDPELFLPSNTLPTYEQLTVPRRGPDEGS
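System: CHO-K1 cells stably expressing KCNQ1 / Medium: assay buffer for compound exposure, DMSO matched across wells / Reagent: thallium- and potassium-containing depolarizing buffer / Compound: one concentration, matched DMSO / Incubation: 20 min compound pretreatment at room temperature / Measured by: kinetic FluxOR fluorescence, 10 s baseline plus 110 s post-stimulus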
KCNQ1 block: inhibitors of human KCNQ1 channel, primary screen, cell-based, thallium flux, high-throughput; Potassium voltage-gated channel subfamily KQT member 1 (Homo sapiens), P51787; CHO-K1 KCNQ1, FluxOR thallium flux fluorescence; hits give high values; B-score at 10 µM; 1.3% of 310,000 active;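 active = compounds whose thallium flux B-score, printed positive for inhibition, exceeds three library SD while starting fluorescence stays within three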;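 also: channel opened by potassium depolarization with thallium stimulus after 20 min compound exposure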
KCC2 mod: KCC2 cotransporter modulators, thallium flux, primary screen, cell-based, HEK293 KCC2, FluoZin-2 fluorescence, MLSMR; KCC2 cells, thallium flux FluoZin-2 fluorescence; 2.2% of 190,000 active; B-score of Tl+ flux slope (higher = more flux/activation; lower = inhibition) at 10 µM; Solute carrier family 12 member 5 (Homo sapiens), Q9H2X9;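 active = thallium flux slope and its plate-corrected score both differing from the plate sample mean at a set confidence after two filtering rounds, in either direction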;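 also: slope of fluorescence scaled to starting intensity during 10 to 20 s after thallium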
hERG protect: hERG rescue from dofetilide block, primary screen, cell-based, CHO-hERG, FluxOR thallium flux, dofetilide IC70; Voltage-gated inwardly rectifying potassium channel KCNH2 (Homo sapiens), Q12809; dofetilide IC70 present; activation (rescue from dofetilide block), less the hit threshold, % at 10 µM; 0.51% of 310,000 active;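 active = activation above the mean of controls blocked by dofetilide plus 5 SD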;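 also: thallium influx through hERG after potassium depolarization seen as dye fluorescence rise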
KCNK9 block conf: KCNK9 potassium channel inhibitors, confirmation, HEK293 cells, thallium flux, duplicate. inhibition, % at 10 µM. shares compounds with KCNK9 block. 43% of 4,900 active. AID 492992, 2010. FluxOR thallium flux fluorescence;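 active = thallium signal inhibited by more than 5 SD of the compound-free buffer control wells, on both duplicate plates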;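 also: 0% = assay buffer control wells without compound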
Kir21 sel: mouse Kir2.1 channel inhibition, confirmation, selectivity assay for KCNK9 modulator project, cell-based, HEK293, thallium flux. shares compounds with KCNK9 block. Kir2.1 cells, FluxOR thallium flux fluorescence. inhibition, % at 10 µM. 4% of 4,900 active. AID 492993, 2010;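 active = thallium signal drop more than 5 SD beyond the mean of the no-compound control wells, seen in both duplicate plates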;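 also: signal is fluorescence rise after thallium addition divided by baseline fluorescence; plate controls were assay buffer only for no effect and full block by chlorpromazine control for full effect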
KCNK9 uninduced: thallium flux in non-induced HEK293 cells, confirmation, counter-screen for KCNK9 inhibitor project, cell-based, second counter screen, non-induced KCNK9-HEK293 | shares compounds with KCNK9 block | FluxOR thallium flux | 40% of 4,900 active | inhibition, % at 10 µM | AID 492997, 2010;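 active = thallium signal drop beyond 5 SD of the untreated control mean, on both duplicate plates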;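 also: plate controls were buffer only IC0 wells for no effect and SID17386958 at its maximal inhibitory level for full effect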
* marks the source's active call; other numbers are inactive results; i = inactive; . = not tested or not shown; ! = not active in a repeat. Compounds with a hit are over-represented: about 4.1% of the library has one in this group of screens.

SMILES | KCNK9 block | KCNK3 inh | KCNQ1 act | KCNQ1 block | KCC2 mod | hERG protect | KCNK9 block conf | Kir21 sel | KCNK9 uninduced
Cc1cc(C)c(C)c(S(=O)(=O)NCC(=O)NCC2CCCCC2)c1C | -12* | i | i | i | . | -4 | 34%* | i | 26%*
COc1cc(CC(=O)Nc2cc(S(=O)(=O)N3CCOCC3)ccc2N2CCCC2)cc(OC)c1OC | . | i | . | . | . | . | . | . | .
CC(=O)c1cccc(NC(=S)Nc2ccn(Cc3cccc4ccccc34)n2)c1 | i | i | i | i | 0.27 | -4 | i | i | i
NC(=NCCCCCCN=C(N)/N=C(\N)Nc1ccc(Cl)cc1)/N=C(\N)Nc1ccc(Cl)cc1 | -10* | i | 12*! | i | . | -5 | 50%* | 38%* | i
C/C(=N\Nc1nc2ccccc2s1)c1ccc(Br)s1 | i | i | 10* | i | 2 | 2 | i | i | i
CCCCNC(=S)Nc1cccc(C(C)=O)c1 | i | i | i | i | -1.1 | 0 | . | . | .
CC(C)c1ccc(-n2c(-c3ccccc3)c[n+]3c2CCc2ccccc2-3)cc1 | -16* | i | i | i | -0.93 | -49 | 72%* | 75%* | 32%*
COc1cc(C)nc(N(Cc2ccccc2)S(=O)(=O)c2ccccc2)n1 | -16* | i | i | i | -0.4 | -12 | 56%* | i | 44%*
CC(C)NC(=O)[C@H](CSCc1ccccc1)N1Cc2ccccc2C1=O | i | i | i | i | -1 | -6 | . | . | .
Cc1ccc(C(=O)O/N=C/c2c(C(F)(F)F)nn(C)c2Sc2ccc(Cl)cc2)cc1 | i | i | i | i | 0.36 | -7 | i | i | i
Cc1cccc(C(=O)Nc2ccccc2C(=O)OCC(=O)Nc2ccc(C#N)cc2)c1 | -9.3* | i | i | i | -3.2 | -15 | 32%* | i | 28%*
Cc1cc(CNCCN(C)C)c(C)n1-c1cc(S(=O)(=O)N2CCOCC2)ccc1N1CCCC1 | . | i | . | . | . | . | . | . | .
CN(c1ccccc1)S(=O)(=O)c1cc(C(=O)NCCCn2ccnc2)ccc1Cl | . | i | . | . | . | . | . | . | .
CC(=O)/C=C/c1ccccc1Oc1c(F)c(F)nc(F)c1F | i | i | i | i | . | -5 | i | i | i
COc1ccc(C)cc1NC(=O)CC(O)(C(F)(F)F)C(F)(F)F | -9.6* | i | i | i | 0.86 | -15 | i | i | i
CCOC(=O)CC(NCc1ccc(OC)c(OCC)c1)c1ccc(C)cc1 (centres undefined) | i | i | i | i | 0.25 | -8 | i | i | i
O=C(CSCc1ccc(Cl)cc1)Nc1ccc(S(=O)(=O)N2CCCCCC2)cc1 | i | i | i | i | -1.7 | -9 | i | i | i
O=C(Nc1ccccc1Cl)c1cccc(COc2cc(Cl)ccc2Cl)c1 | -11* | i | i | i | 0.18 | -4 | 30%* | i | i
O=C(CCCc1ccccc1)NCCc1ccccc1 | i | i | i | i | . | -3 | . | . | .
Clc1cccc(NCc2nnc(SCc3ccc(Cl)cc3Cl)o2)c1 | i | i | i | i | 0.072 | -6 | i | i | 32%*
CC(C)CCOc1ccc(C(=O)NNC(=O)CNC(=O)c2ccccc2F)cc1 | . | i | . | . | . | . | . | . | .
C/C(=N\NC(=O)c1c(Cl)cnn1C)c1cccnc1 | i | i | i | i | . | -6 | . | . | .
CCc1ccc(NC(=O)C(=S)NC2CCCCC2)cc1 | i | i | i | i | 0.15 | -17 | . | . | .
COc1ccccc1C(=O)Nc1nnc(SCC(=O)NC2CCCC2)s1 | i | i | i | i | . | -10 | . | . | .
O=C(Cc1c(Cl)cccc1Cl)OCC(=O)N1CCOCC1 | . | i | . | . | . | . | . | . | .
SMILES | KCNK9 block | KCNK3 inh | KCNQ1 act | KCNQ1 block | KCC2 mod | hERG protect | KCNK9 block conf | Kir21 sel | KCNK9 uninduced
CCOC(=O)c1cc2c(ccn2C)n1Cc1ccc(C#N)cc1 | -8.3* | i | i | i | -1 | -12 | 37%* | i | 30%*
Cc1ccc(C(=O)N(C)CC(=O)Nc2cccc(F)c2)cc1S(=O)(=O)N1CCCCC1 | i | i | i | i | . | -12 | . | . | .
O=C(NNC(=S)Nc1ccccc1Cl)c1ccccc1Br | i | i | i | i | . | -14 | . | . | .
Cc1ccccc1NC(=S)NC1CCCC1 | i | i | i | i | . | -1 | . | . | .
CCOC(=O)C1(CCOc2ccccc2)CCN(Cc2cc(OC)ccc2OC)CC1 | i | i | i | i | . | -12 | i | i | i
CC[C@H](C)[C@@H](NC(=O)O[C@@H]1C(=O)c2cc(OC)ccc2O[C@H]1c1ccc(OC)c(Br)c1)C(=O)OC | . | i | . | . | 1.5 | . | . | . | .
O=C(CCNC(=O)c1ccc(Br)cc1)NCc1ccccn1 | i | i | i | i | . | -11 | . | . | .
COc1ccccc1CNC(=O)c1ccccc1OCc1ccc(F)cc1 | -8.8* | i | i | i | -1.9 | -14 | 70%* | 39%* | 28%*
CC(=O)Nc1ccc(S(=O)(=O)N[C@@H](C)C(=O)OCC(=O)Nc2ccc3c(c2)OCCO3)cc1 | . | i | . | . | . | . | . | . | .
CC(=O)N1c2c(ccc3ccccc23)C(C)CC12CCCCC2 (centres undefined) | -14* | i | i | i | . | -6 | 49%* | i | 47%*
S=c1[nH]nc(-c2cc(-c3ccco3)[nH]n2)n1-c1cccc2ccccc12 | i | i | i | i | -0.45 | -11 | . | . | .

Compound activity as filed in PubChem BioAssay.
